Results taken from ChEMBL document CHEMBL1148175, “Immunostimulant agents from Andrographis paniculata” (1993).

Columns and labels:
Format in all cases: functional
Mus musculus [1] = experiment: Immunostimulant activity in sheep RBC-immunized BALB/c albino mouse assessed as hemagglutininating antibody titer at 4 mg/kg, ip administered on day 7 and 3 prior to immunization measured after 5 days by microtiter hemagglutinination technique; settings: route intraperitoneal
How it was run: (§1)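 Compound dissolved in 0.05 M phosphate buffer pH 7.2 with 0.1 M NaCl, given orally daily for 7 days or ip on days -7 and -3, then ip immunization with 1×10^8 SRBC. Serum from retro-orbital bleed on day 5; twofold dilutions mixed with 1% SRBC, 1.5-2 h at room temperature. Titer = reciprocal of highest dilution giving 50% agglutination. Two experiments, four mice each.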

Mus musculus [2] = experiment: Immunostimulant activity in sheep RBC-immunized BALB/c albino mouse assessed as hemolytic plaque-forming cells per 10^5 spleen cells at 4 mg/kg, ip administered on day 7 and 3 prior to immunization measured after 5 days; settings: route intraperitoneal
How it was run: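 Following ip dosing on days -7 and -3 and ip SRBC (1×10^8) on day 0, splenic hemolytic plaques counted on day 5 by Jerne-Nordin technique, duplicate per mouse. Group means expressed as PFC/10^5 spleen cells. Three experiments with four animals each; Student's t-test.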

Mus musculus [3] = experiment: Immunostimulant activity in sheep RBC-immunized BALB/c albino mouse assessed as delayed-type hypersensitivity response-related right foot pad thickness at 4 mg/kg, ip administered on day 7 and 3 prior to immunization measured after 5 days relative to non-immunized foot pad thickness; settings: route intraperitoneal
How it was run: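 Mice (BALB/c, either sex, 20-22 g; four per group) immunized ip with 1×10^8 SRBC on day 0; on day 5 challenged with 1×10^8 SRBC (50 μl) in right foot pad. Foot pad thickness read 24 h later; reaction in mm = right (SRBC) minus PBS-injected pad. Compound in PBS pH 7.2 given ip on days -7 and -3. Student's t-test.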

Mus musculus [4] = experiment: Nonspecific immunostimulant activity in sheep RBC-immunized BALB/c albino mouse assessed as macrophage migration index at 4 mg/kg, ip administered on day 7 and 3 prior to immunization measured after 18 to 24 hrs; settings: route intraperitoneal
How it was run: (§2)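 Peritoneal exudate cells from dosed mice (oral daily 7 days, or ip on days -7 and -3) packed in microhematocrit capillaries and allowed to migrate 18-24 h in a migration chamber. MMI = ratio of migration areas, control vs. treated animals. Two experiments, four mice each.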

Mus musculus [5] = experiment: Nonspecific immunostimulant activity in sheep RBC-immunized BALB/c albino mouse assessed as phagocytosis of [14C] leucine labeled Escherichia coli at 4 mg/kg, ip administered on day 7 and 3 prior to immunization; settings: route intraperitoneal
How it was run: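 Peritoneal macrophages from mice dosed ip on days -7 and -3 incubated in vitro with E. coli labelled with 14C-leucine (sp. act. 190 mCi/mmol). Uptake expressed as percentage incorporation of 14C-leucine. Three experiments, four animals each.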

Mus musculus [6] = experiment: Nonspecific immunostimulant activity in sheep RBC-immunized BALB/c albino mouse assessed as [3H]thymidine uptake by splenic lymphocytes at 4 mg/kg, ip administered on day 7 and 3 prior to immunization by liquid scintillation counting; settings: route intraperitoneal
How it was run: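 Spleen cells from ip-treated mice (days -7, -3) at 1.5×10^6 cells/ml in complete RPMI-1640 with fetal calf serum, cultured in triplicate 3 days at 37° under 5% CO2, then pulsed 18 h with 1 μCi 3H-thymidine. Incorporation counted by scintillation, reported as cpm ± SD.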

Mus musculus [7] = experiment: Immunostimulant activity in sheep RBC-immunized BALB/c albino mouse assessed as macrophage migration index at 1 mg/kg, po administered daily for 7 days measured after 18 to 24 hrs; how it was run: as §2
Mus musculus [8] = experiment: Immunostimulant activity in sheep RBC-immunized BALB/c albino mouse assessed as hemagglutininating antibody titer at 1 mg/kg, po administered daily for 7 days by microtiter hemagglutinination technique; how it was run: as §1

Which results are given for `C=C1CC[C@@H]2[C@](C)(CO)[C@H](O)CC[C@@]2(C)[C@@H]1C/C=C1/C(=O)OC[C@H]1O` [ANDROGRAPHOLIDE]?
Activity (Mus musculus [1]): 1536; Activity (Mus musculus [2]): 128; Activity (Mus musculus [3]): 2.5 mm; Activity (Mus musculus [4]): 2.84; Activity (Mus musculus [5]): 55.56%; Activity (Mus musculus [6]): 6486 cpm; Activity (Mus musculus [7]): 1.6; Activity (Mus musculus [8]): 1280

What does the source list for `C=C1CC[C@@H]2[C@](C)(CO[C@@H]3O[C@H](CO)[C@@H](O)[C@H](O)[C@H]3O)CCC[C@@]2(C)[C@@H]1CCC1=CCOC1=O` [NEOANDROGRAPHOLIDE]?
Activity (Mus musculus [1]): 1638.4; Activity (Mus musculus [4]): 2.51; Activity (Mus musculus [7]): 1.9; Activity (Mus musculus [8]): 1365.33
